# Test results published in ChEMBL document CHEMBL1649261, “Pharmacodynamic profile of tigecycline against methicillin-resistant Staphylococcus aureus in an experimental pneumonia model” (Antimicrob Agents Chemother, 2009).
# What was measured:
# Assay type in all cases: functional
# Staphylococcus aureus [1] = assay: Antibacterial activity against methicillin-susceptible Staphylococcus aureus ATCC 29213 by microdilution method
# Summary of the method: (§1)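 Tigecycline MIC measured in triplicate by broth microdilution following CLSI guidelines. Isolates were stored at −80°C in skim milk and subcultured twice on blood agar before testing.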
# Staphylococcus aureus [2] = assay: Antibacterial activity against community-acquired methicillin-resistant Staphylococcus aureus 147 by microdilution method; summary of the method: as §1
# Staphylococcus aureus [3] = assay: Antibacterial activity against hospital-acquired methicillin-resistant Staphylococcus aureus 56 by microdilution method; summary of the method: as §1
# Staphylococcus aureus [4] = assay: Antibacterial activity against community-acquired methicillin-resistant Staphylococcus aureus 144 by microdilution method; summary of the method: as §1
# Staphylococcus aureus [5] = assay: Antibacterial activity against hospital-acquired methicillin-resistant Staphylococcus aureus 152 by microdilution method; summary of the method: as §1
smiles,measurement,setting,value
C[C@H]1c2cccc(O)c2C(=O)C2=C(O)[C@]3(O)C(=O)C(C(N)=O)=C(O)[C@@H](N(C)C)[C@@H]3[C@@H](O)[C@@H]21.O [DOXYCYCLINE],MIC,Staphylococcus aureus [1],0.5 µg/mL
same,MIC,Staphylococcus aureus [2],2 µg/mL
same,MIC,Staphylococcus aureus [3],8 µg/mL
same,MIC,Staphylococcus aureus [4],0.5 µg/mL
same,MIC,Staphylococcus aureus [5],0.5 µg/mL
